RanGTP-Imp inh: inhibitors of RanGTP-importin-beta interaction, primary screen, biochemical, FRET, CFP-Ran, YFP-importin-beta, homogeneous | cell-free CFP-Ran/YFP-importin-beta FRET ratio | 300,000 compounds, 1.1% hits | inhibition, % (no concentration beside the values);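 active means more than half of the replicate wells show a fall in the fluorescence ratio signal beyond about 16%, limit read from the data, passing the limit was not always enough; inconclusive means exactly half of the replicate wells pass the set limit; inactive means fewer than half of replicates pass the limit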;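 further: 0% = DMSO wells and 100% = Ran loaded with GDP instead of GTP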
MEX-5 binding: C. elegans MEX-5 TCR-2 RNA binding activity; MEX-5/FITC-TCR2 RNA binding, fluorescence polarization; hits give low values; activity score (negative = inhibition of binding), % at 10 µM; 300,000 compounds, 0.38% hits; AID 1832; Q9XUB2;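 active means inhibition past about -25% in most replicates, and total fluorescence under double the plate's negative control median, limit read from the data; inconclusive means replicates evenly split on the limit, or fluorescence at least double controls; inactive means too little inhibition in most replicates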;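 further: 0% = DMSO and -100% = 5 µM competing unlabeled TCR2 RNA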
LANA-H2B inh: blocks KSHV LANA binding to histone H2A/H2B. 320,000 compounds, 0.6% hits. AID 2629. Q9QR71. inhibition, % (no concentration beside the values). cell-free LANA-H2A/H2B peptide, fluorescence polarization; in the data active means inhibition mostly above about 10%, no sharp cut-off; inactive means mostly below about 6.7%
Target sequence (Q9QR71 whole entry, looked up): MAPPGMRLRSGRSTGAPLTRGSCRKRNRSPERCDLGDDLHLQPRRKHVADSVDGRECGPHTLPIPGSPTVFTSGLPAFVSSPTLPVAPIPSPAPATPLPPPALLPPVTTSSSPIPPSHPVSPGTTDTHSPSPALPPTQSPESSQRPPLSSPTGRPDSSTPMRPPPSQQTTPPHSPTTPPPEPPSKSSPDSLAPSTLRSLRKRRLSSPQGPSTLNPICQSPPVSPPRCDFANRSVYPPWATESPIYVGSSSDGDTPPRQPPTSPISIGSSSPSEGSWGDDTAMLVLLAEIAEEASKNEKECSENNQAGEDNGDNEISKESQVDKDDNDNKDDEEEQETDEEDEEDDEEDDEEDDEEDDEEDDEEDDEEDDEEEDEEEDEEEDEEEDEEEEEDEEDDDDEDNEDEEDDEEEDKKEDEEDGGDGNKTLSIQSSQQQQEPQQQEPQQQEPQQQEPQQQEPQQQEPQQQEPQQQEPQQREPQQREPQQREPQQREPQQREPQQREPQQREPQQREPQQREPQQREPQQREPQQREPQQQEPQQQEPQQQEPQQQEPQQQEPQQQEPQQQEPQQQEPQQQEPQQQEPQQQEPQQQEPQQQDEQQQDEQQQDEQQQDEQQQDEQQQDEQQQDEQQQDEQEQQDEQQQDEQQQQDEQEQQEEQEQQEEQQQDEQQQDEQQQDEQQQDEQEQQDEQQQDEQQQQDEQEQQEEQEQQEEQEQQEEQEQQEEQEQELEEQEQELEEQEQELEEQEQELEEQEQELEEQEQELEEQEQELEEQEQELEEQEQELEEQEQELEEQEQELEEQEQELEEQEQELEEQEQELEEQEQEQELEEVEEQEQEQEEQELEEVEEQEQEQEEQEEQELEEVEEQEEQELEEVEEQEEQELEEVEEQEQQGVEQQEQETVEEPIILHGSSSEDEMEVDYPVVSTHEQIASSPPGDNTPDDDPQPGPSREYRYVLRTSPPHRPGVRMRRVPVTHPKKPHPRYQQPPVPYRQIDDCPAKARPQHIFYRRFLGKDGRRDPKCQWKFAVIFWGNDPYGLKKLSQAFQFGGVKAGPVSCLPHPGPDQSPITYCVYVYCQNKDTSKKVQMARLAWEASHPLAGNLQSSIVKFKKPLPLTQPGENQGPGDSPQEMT
Runt-CBFb FRET: inhibitors of human RUNX1 Runt domain binding to CBFb | Cerulean-Runt/Venus-CBFb FRET ratio 530/480, 1 h | inhibition, % at 20 µM | 220,000 compounds, 0.46% hits;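 active means inhibition over about 50% at 20 µM in the single-dose screen, limit read from the data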;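 further: 0% = DMSO wells and 100% = excess unlabeled CBFb competitor control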
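Reagent – Venus-CBFb binding partner, 100 nM · Assay system – Cerulean-tagged RUNX1 Runt domain (FRET donor) fusion protein · Input – 100 nM per protein · Incubation – two 1 h room-temperature incubations shielded from light · Measured by – FRET fluorescence · Medium – Tris buffer pH 7.5 with salts and BSA · Benchmarks – unlabeled CBFb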
Runt-SMMHC FRET: blocks binding of human RUNX1 Runt domain to CBFb-SMMHC; Q01196+Q13951; Cerulean-Runt/Venus-CBFb-SMMHC FRET ratio 530/480, 1 h; inhibition, % at 20 µM; 220,000 compounds, 0.74% hits;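 active means mean inhibition across duplicate retests at 20 µM reaching about 50%, limit read from the data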;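 further: 0% = DMSO wells and 100% = wells with excess untagged CBFb-SMMHC; inhibitors lower the FRET ratio by blocking Runt binding to CBFb-SMMHC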
EBV gp42 block: EBV gp42 inhibition | Q1HVG2 | Fluorescence polarization binding assay, mP read-out | inhibition, % (tested at 21.74 µM) | 220,000 compounds, 0.42% hits; in the data active means inhibition above about 50%
Numbers without * were called inactive; i = inactive; ? = inconclusive; . = no result shown; + = active, no number; ! = not active in a repeat. Compounds with a hit are over-represented: about 2.4% of the library has one in this group of screens.

SMILES | RanGTP-Imp inh | MEX-5 binding | LANA-H2B inh | Runt-CBFb FRET | Runt-SMMHC FRET | EBV gp42 block
CCc1nc(SCC(=O)Nc2cc(C)on2)n[nH]1 | -5.1 | 1.1 | -1.6 | 3.0 | 1.9 | -3.9
CCOC(=O)c1cc2c(=O)n3ccccc3nc2n(CC(C)C)c1=NC(=O)c1ccco1 | 141.0* | -3.5 | 4.0 | 18.4 | 60.5* | -2.3
CC1(C)O[C@@H]2C[C@H]3[C@@H]4C[C@H](F)C5=CC(=O)C=C[C@]5(C)[C@@]4(F)[C@@H](O)C[C@]3(C)[C@]2(C(=O)CO)O1 | 0.1 | 0.3 | 34.3*! | 0.2 | 1.1 | 0.0
Cc1sc(/C=C2\C(=O)ON=C2c2ccccc2)cc1Br | -3.1 | -31.2* | 0.2 | -0.3 | 3.5 | 6.7
COc1cccc(C2C(C#N)=C(C)NC3=C2C(=O)CC(C)(C)C3)c1 (configuration not stated) | 1.8 | -1.1 | 3.0 | 16.6 | 55.0* | 0.8
C=CCNc1nc(NCc2ccccc2)c(C#N)c2c1CN(C)CC2 | 108.6* | -1.8 | 0.3 | 35.0 | 65.0* | -4.5
COc1ccc(/C=C2\SC(=S)N(CC(=O)N(C)C3CCS(=O)(=O)C3)C2=O)cc1 (configuration not stated) | 6.8 | -4.3 | 14.1* | . | . | .
CCN(CC)C(=S)Nc1cc(C(=O)OC)ccc1C(=O)OC | 37.6* | . | -2.6 | 20.5 | 31.6 | -1.4
COc1ccc(-n2c(NC(=O)c3ccc(Br)o3)c(C#N)c3nc4ccccc4nc32)cc1 | 155.0* | -3.5 | . | 87.7* | 43.7 | 9.0
Cc1cc(C)nc(Nc2n[nH]c(-c3ccccc3C)n2)n1 | 6.0 | 0.7 | -2.8 | 0.6 | -0.6 | -1.4
CC(C)(C)c1ccc(C(=O)N2CCC(C(=O)NC3CCCCCC3)CC2)cc1 | -1.8 | 0.6 | -2.9 | . | . | .
N#Cc1ccncc1Sc1ccc(Cl)cc1 | -5.2 | -2.1 | 8.7 | . | . | .
N#Cc1c(N)n(CCOC(=O)c2cccc([N+](=O)[O-])c2)c2nc3ccccc3nc12 | 4.3 | 0.3 | -0.5 | 4.0 | 31.1 | 15.9
Cc1cc(NC(=O)CSc2n[nH]c(N)n2)no1 | -0.9 | 1.7 | + | 0.0 | -0.4 | -1.9
Cc1ccc2nc(CSc3nc(C)cc(C)c3C#N)[nH]c2c1 | 29.0* | 2.6 | -2.2 | 1.9 | 7.4 | -18.4
Cc1noc(C)c1CSCC(=O)Nc1nc2ccc(F)cc2s1 | 4.2 | 1.2 | -2.4 | . | . | .
O=C(O)c1ccccc1NS(=O)(=O)c1ccc(NNC(=S)Nc2ccc(OC(F)F)cc2)c([N+](=O)[O-])c1 | 1.9 | -42.5* | . | 12.7 | 0.7 | 19.1
COC(=O)/C(C#N)=C/c1c(N2CCN(c3ccccc3)CC2)nc2ccccn2c1=O | -7.5 | 1.5 | -3.0 | . | . | .
COc1ccc(-n2c(C)cc(/C=C3\SC(=O)NC3=O)c2C)cc1 | 0.1 | -3.7 | -5.3 | . | . | .
O=C(Nc1cccc(Cl)c1)NC1CC2CCC(C1)N2Cc1ccco1 (configuration not stated) | 33.5* | -0.1 | -1.8 | 2.5 | -2.4 | -2.0
O=c1[nH]c(N/N=C\c2ccc(F)cc2)nc2ccccc12 | 38.3* | 0.0 | 5.9 | 15.7 | 18.7 | -2.2
Cc1cc2c(cc1C)NC(c1c(C)n(C)n(-c3ccccc3)c1=O)C1=C(CC(C)(C)CC1=O)N2 (configuration not stated) | 8.1 | -8.8 | i | -12.3 | -47.5 | 84.9*
O=c1[nH]c(C2CCN(S(=O)(=O)c3ccccc3F)CC2)nc2c1nnn2Cc1ccc2c(c1)OCCO2 | 12.0 | -0.9 | -3.4 | . | . | .
COc1ccccc1NCC(=O)N/N=C/c1c(O)ccc2ccccc12 | -4.1 | ? | -2.7 | . | . | .
Oc1ccc(Cl)cc1N=Cc1sc2ccccc2c1Cl | ? | 0.8 | 1.7 | . | 16.8 | -0.6
SMILES | RanGTP-Imp inh | MEX-5 binding | LANA-H2B inh | Runt-CBFb FRET | Runt-SMMHC FRET | EBV gp42 block
COC(=O)C1=CN(CC2CCCO2)C=C(C(=O)OC)C1c1ccccc1C(F)(F)F (configuration not stated) | 61.8* | 2.2 | 11.4 | 106.5* | 81.6* | -8.6
Cc1ccccc1Nc1nc(Cl)c(C=O)s1 | -3.5 | -40.8* | 4.0 | -4.2 | -11.1 | -37.8
COc1ccc(-n2c(O)c(/C=N/NS(=O)(=O)c3ccc(C)cc3)c3ccccc3c2=O)cc1OC | 0.2 | 5.1 | . | -12.4 | -67.5 | -22.1
COc1ccc(CC(=O)Nc2sc3c(c2C(N)=O)CCCC3)cc1OC | 1.8 | -0.2 | 0.8 | . | . | .
CC1(C)CN=C(N2CCN(C3=NCC(C)(C)S3)CC2)S1 | . | . | . | -1.8 | 0.2 | .
CC(C)CC(=O)Nc1ccc(C(=O)NN2C(=O)c3ccccc3C2=O)cc1 | -1.2 | -1.5 | -2.0 | -2.6 | 2.6 | -1.6
O=c1oc(Cc2ccccc2)nc2ccccc12 | 0.4 | -0.9 | -1.3 | . | . | .
CC(=O)N1c2ccc(S(=O)(=O)N3CCCC3)cc2CC1C(=O)NCc1ccc(N(C)C)cc1 (configuration not stated) | 2.0 | 3.0 | 15.7 | . | . | .
COc1ccccc1-c1cc(C(=O)NCCN2CCOCC2)no1 | -6.2 | 1.7 | 15.5* | 1.5 | 3.1 | -7.4
Cc1ccc(C(=O)Nc2ccccc2C(=O)Nc2ccccn2)cc1Cl | 5.0 | -2.2 | 0.6 | . | . | .
CN(c1ccccc1)S(=O)(=O)c1ccc(C(=O)NCC(c2ccco2)N2CCCCC2)cc1 (configuration not stated) | . | . | 38.6* | . | . | .
Cc1ccnc(N/C=C(\C#N)c2nc(-c3cccc(Br)c3)cs2)c1 | 56.2* | -8.0 | -14.2 | -53.1 | -56.2 | -10.2
CC(=O)Nc1ccc(N(C(=O)c2ccco2)C(C(=O)NC2CCCCC2)c2ccccc2)cc1 (configuration not stated) | 5.4 | 1.5 | 10.0* | . | . | .
CCCCN(C(=O)c1cccc(S(=O)(=O)N(C)c2ccc(C)cc2)c1)c1c(N)n(CCCC)c(=O)[nH]c1=O | -1.1 | -2.9 | -1.7 | . | . | .
C=CCOc1cccc(C2C(C(=O)c3ccc(C)o3)=C(O)C(=O)N2c2nccs2)c1 (configuration not stated) | 8.0 | -48.8* | 5.2 | -0.9 | -17.0 | 179.1*
O=C(O)c1ccc[n+](Cc2ccc([N+](=O)[O-])cc2)c1 | 12.3* | -1.2 | -6.5 | . | . | .
CCCN1CCc2c(sc(NC(=O)Cc3ccc(F)cc3)c2C(N)=O)C1 | 133.3* | -0.3 | -4.0 | . | . | .
COc1ccc(CCNC(=O)CC2C(=O)NCCN2CC(C)(C)C)cc1 (configuration not stated) | -0.5 | -2.5 | -0.9 | -3.2 | -4.4 | -2.1
CCOCCOC(=O)C1=C(C)Nc2ccc(C)cc2S1 | 23.4* | 2.9 | -3.9 | 2.0 | 11.4 | -54.7
O=C(NCCc1ccc(F)cc1)C1CCCCC1 | -1.7 | -0.9 | -0.2 | -0.3 | -3.8 | -3.2
CC(=O)c1c(C)[nH]c(C(=O)OCc2ccccc2F)c1C | 2.1 | 1.4 | 5.5 | -2.6 | -6.7 | 9.7

High-throughput results: PubChem, several laboratories
